Where only a bound is given, the exact number is not on record here.

Here are results for 8 compounds from publication PMC2773749 (Biochemistry, 2009).

The target in test [1] is T1, K18PL tau (Homo sapiens, UniProt P10636, P618L). In words: Primary qHTS K18PL tau fibrillization, ThT fluorescence readout. It is filed as biochemical. As to conditions: for 1° ThT Screen Log IC50 / 1° ThT Screen Curve class: ThT fluorescence; for 1° ThT Screen Log IC50: printed as Log IC50; for 1° ThT Screen % Inhib: maximum % inhibition of ThT fluorescence. The method in brief: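 Screen used K18PL tau (15 µM) with Alexa Red-labelled K18PL and 40 µM heparin stock, plus compound at six five-fold dilutions (56 µM–18 nM), run 6 h at 37°C. ThT was added (12.5 µM final, 100 mM glycine pH 8.5) for 1 h at room temperature; read ex 450/em 510 nm. Percent inhibition was computed versus median K18KD and DMSO controls, then pattern-corrected, with concentration-response curves fitted and classified. Single determinations per concentration.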
T1 sequence (P10636 561-686 P618L): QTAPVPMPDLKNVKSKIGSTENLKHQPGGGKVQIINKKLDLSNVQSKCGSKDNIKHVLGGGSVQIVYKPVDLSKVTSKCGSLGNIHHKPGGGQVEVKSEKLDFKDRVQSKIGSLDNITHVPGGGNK

The target of test [2] is T1, K18PL tau. In words: Primary qHTS K18PL tau assembly, fluorescence polarization. As to conditions: for 1° FP Screen Log IC50: printed as Log IC50; for 1° FP Screen % Inhib: maximum % inhibition of FP. It is filed as biochemical. The method in brief: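 K18PL (30 µM stock with 0.24 µM Alexa Red-labelled K18PL) received compound at six five-fold dilutions (56 µM–18 nM), then heparin, and incubated 6 h at 37°C. FP was read after ThT (ex 555, em 632 nm, P/S channels); mP = 1000*(S−G*P)/(S+G*P), G = 1. Inhibition was normalised to non-fibrillizing K18KD and DMSO wells, pattern-corrected, and curve-fitted and classified. Single determinations.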

Another test concerns the target β-lactamase (Enterobacter cloacae, UniProt P05364). In words: β-Lactamase promiscuous inhibitor assay. Format: biochemical. The settings on record: in the absence of Triton X-100.
For test [3], the target named is tau-mediated MT assembly (K18 tau, bovine brain tubulin) (Homo sapiens, UniProt P10636). Briefly: Tau-mediated MT assembly assay. It is filed as biochemical. As to conditions: 50 µM compound, 40 µM K18, 30 µM tubulin.
Chain of tau-mediated MT assembly (K18 tau, bovine brain tubulin) (P10636 561-686): as the sequence (P10636 561-686 P618L) above, with L58P counted along it
Test [4] can be described thus: Activity in other PubChem / NIH Chemical Genomics Center screens.
Test [5] addresses T1, K18PL tau. In words: K18PL tau centrifugation. It is filed as biochemical. As to conditions: compound 100 µM, Table 1 hits. The essentials:
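Heparin-induced K18PL fibrillization was run with test compound at a single concentration of 100 µM or with DMSO vehicle, then centrifuged to sediment fibrils. Supernatant and pellet fractions were analysed by SDS-PAGE, and the percentage of tau remaining in the soluble fraction was determined.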

The nature of test [6]: Alexa Red total fluorescence. As to conditions: percent inhibition of Alexa Red total fluorescence. The essentials:
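Alexa Red total fluorescence was computed from the qHTS FP S and P channel readings as TF = S + 2*P. It was expressed as a percentage of the DMSO control value, with values >30% flagged as potential fluorescence interference.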

The target of test [7] is T1, K18PL tau. Briefly: Repeat K18PL tau ThT fluorescence assay. Format: biochemical. As to conditions: repeat testing of screening hits, maximum percent inhibition. The method in brief: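 Retesting of K18PL heparin-induced fibrillization used duplicate samples at each concentration, with the highest tested concentration 80 µM. ThT was read at 12.5 µM final in 100 mM glycine, pH 8.5, with excitation 450 nm and emission 510 nm. IC50 and percent inhibition at the top concentration were derived.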

Another test deals with Tau40 (Homo sapiens, UniProt P10636). Briefly: SEC of Tau40 fibrillization reaction post-centrifugation supernatants. It is filed as biochemical. As to conditions: 50 µM MLS000062428. The essentials: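 Tau40 (50 µM) was incubated with heparin (20 µM) ± test compound in 100 mM sodium acetate, pH 7.0, for 5 days at 37°C. A no-heparin control was included. Reactions were spun at 40,000 g for 30 min, and supernatants were run on Superdex 200 at 0.4 ml/minute. Void volume was set by blue dextran, with BSA and cytochrome c as markers.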
Chain of Tau40 (P10636 1-441 isoform P10636-8): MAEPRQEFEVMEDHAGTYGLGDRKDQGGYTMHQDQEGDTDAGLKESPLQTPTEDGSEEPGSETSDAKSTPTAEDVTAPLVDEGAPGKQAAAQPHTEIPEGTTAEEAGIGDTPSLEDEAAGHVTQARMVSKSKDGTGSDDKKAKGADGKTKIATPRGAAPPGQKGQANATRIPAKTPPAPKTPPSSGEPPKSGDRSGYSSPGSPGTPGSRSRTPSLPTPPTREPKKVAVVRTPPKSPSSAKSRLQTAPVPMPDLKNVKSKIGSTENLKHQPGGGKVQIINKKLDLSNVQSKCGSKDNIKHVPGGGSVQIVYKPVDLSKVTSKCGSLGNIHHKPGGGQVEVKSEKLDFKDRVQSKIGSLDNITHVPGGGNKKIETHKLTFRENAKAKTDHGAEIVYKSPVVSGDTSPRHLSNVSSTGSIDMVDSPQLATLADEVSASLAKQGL

In a further test the target is full-length tau40 (Homo sapiens, UniProt P10636). In words: Tau40 ThT fluorescence assay. It is filed as biochemical. As to conditions: inhibition of ThT fluorescence, compound 50 µM.
Chain of full-length tau40 (P10636 1-441 isoform P10636-8): as above

Chain of β-lactamase (P05364 21-381): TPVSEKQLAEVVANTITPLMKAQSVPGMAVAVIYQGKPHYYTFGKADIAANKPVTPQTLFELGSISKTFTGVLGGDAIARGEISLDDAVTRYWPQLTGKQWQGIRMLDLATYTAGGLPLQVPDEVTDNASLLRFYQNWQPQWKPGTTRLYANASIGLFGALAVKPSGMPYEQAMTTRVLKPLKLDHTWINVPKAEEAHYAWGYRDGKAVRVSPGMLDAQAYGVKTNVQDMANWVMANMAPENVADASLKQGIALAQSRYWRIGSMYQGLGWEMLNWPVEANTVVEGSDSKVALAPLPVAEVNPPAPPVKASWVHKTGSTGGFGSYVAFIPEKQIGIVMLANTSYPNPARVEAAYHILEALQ

Take `CN(C(=S)Nc1cccnc1)c1ccc(O)cc1` [MLS000339510]: the “1° ThT Screen Log IC50” value at K18PL tau [1] was −5.7. Further, the “1° FP Screen Log IC50” value at K18PL tau [2] was −5.5.
On to `NS(=O)(=O)c1cc(C(=O)O)c(NCc2ccco2)cc1Cl` [Furosemide], for which the β-lactamase inhibition at β-lactamase is listed as 3%.
For `CN(C)c1ccc2nc3ccc(=[N+](C)C)cc-3sc2c1` [methylene blue, reference compound], the “effect on tau-mediated tubulin polymerization” value in test [3] is reported as “significant diminution”. The “promiscuity in other screens” value in [4] is “active in a high percentage of PubChem screens”.
Turning to `CCOC(=O)c1nn(-c2ccc(OC)cc2)c(=O)c2c(N)scc12` [MLS000062428], the “Centrifugation % Soluble” value at K18PL tau [5] was 80%. Also, in test [6], the “Total Fluor % Inhib” value is 49%. The “Repeat ThT Assay % Inhib” value at K18PL tau [7] is 97%. Moreover, at K18PL tau [1], the “1° ThT Screen Curve class” value is recorded as 2.1, the “1° ThT Screen Log IC50” value is listed as −5.0 and the “1° ThT Screen % Inhib” value came to 94%. Further, the “oligomeric tau species in post-centrifugation supernatant” value on Tau40 (eluted in column void volume) is “detectable oligomeric species”. Moreover, on Tau40 (relative to untreated fibrillization reaction), the “amount of monomeric tau in post-centrifugation supernatant” value is listed as “appreciable increase”. For the same compound, the “promiscuity in other screens” value in [4] is “do not show signs of promiscuity”. Further, at K18PL tau [2], the “1° FP Screen Curve class” value was 2.2, the “1° FP Screen Log IC50” value is listed as −5.0 and the “1° FP Screen % Inhib” value is given as 46%. In addition, the “Tau40 % Inhib” value at full-length tau40 stood at 64%.
As for `CCn1c(CSc2nccn2C)nc2cc(C(=O)O)ccc21` [MLS000058666], in [6], the “Total Fluor % Inhib” value is less than 10%. Besides, the “Repeat ThT Assay % Inhib” value on K18PL tau [7] is on record as 84%. For the same compound, on K18PL tau [1], the “1° ThT Screen Curve class” value worked out at 1.2, the “1° ThT Screen Log IC50” value is listed as −5.4 and the “1° ThT Screen % Inhib” value is recorded as 65%. Also, at K18PL tau [2], the “1° FP Screen Curve class” value came out at 1.2, the “1° FP Screen Log IC50” value is listed as −5.1 and the “1° FP Screen % Inhib” value amounted to 41%. In addition, the “Tau40 % Inhib” value at full-length tau40 was 81%.
For the compound `CC(=O)c1c(O)c(C)c(O)c(Cc2c(O)c3c(c(C(=O)/C=C/c4ccccc4)c2O)OC(C)(C)C=C3)c1O` [Rottlerin], the β-lactamase inhibition at β-lactamase is recorded as 53%.
For the compound `CCOC(=O)c1nn(-c2ccccc2)c(=O)c2c(N)scc12` [MLS000034832], on K18PL tau [1], the “1° ThT Screen Curve class” value amounted to 2.1, the “1° ThT Screen Log IC50” value is on record as −5.0 and the “1° ThT Screen % Inhib” value is given as 80%. Also, the “promiscuity in other screens” value in test [4] was “do not show signs of promiscuity”. Besides, at K18PL tau [2], the “1° FP Screen Log IC50” value is recorded as −5.3.
In the case of `CC(N)[C@H](O)c1ccc(O)c(O)c1` (stereo partly drawn) [NCGC00093795], the “Repeat ThT Assay % Inhib” value at K18PL tau [7] came to 103%. For the same compound, at K18PL tau [1], the “1° ThT Screen Log IC50” value is reported as −5.5. In addition, the “1° FP Screen Log IC50” value at K18PL tau [2] is given as −5.7.
